In ChEMBL document CHEMBL1125525, “5'-Azido-delta 8-THC: a novel photoaffinity label for the cannabinoid receptor” (1992):

What was measured:
Type in all cases: functional
Mus musculus [1] = organism: Mus musculus; experiment: Antinociception measured in terms of the maximum possible effect (MPE)on latency by mouse tail-flick assay
Method in brief: (§1)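 Male ICR mice dosed intravenously; same animals scored for decreased locomotor activity (sedation), ring immobility (catalepsy), hypothermia and tail-flick antinociception. Dose-response data analysed by ANOVA; ED50 (mg/kg) with 95% confidence limits as potency, maximum effect as efficacy: percent inhibition of locomotion, change in °C for hypothermia, percent immobility for catalepsy, percent maximum possible effect on tail-flick latency.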

Mus musculus [2] = organism: Mus musculus; experiment: Percent inhibition measured in terms of the maximum possible effect (MPE)on latency by mouse tail-flick assay; method in brief: as §1
Mus musculus [3] = experiment: Compound was evaluated by in vivo administration for percent inhibition of locomotion in mice; method in brief: as §1
Mus musculus [4] = experiment: Induction of ring immobility (catalepsy), measured by in vivo administration of drug in mouse; method in brief: as §1
Mus musculus [5] = experiment: Compound was evaluated by in vivo administration for its ability to produce sedation; method in brief: as §1
Mus musculus [6] = experiment: Compound was evaluated by in vivo administration for Percent inhibition of locomotion in mice; method in brief: as §1
Mus musculus [7] = experiment: Compound was evaluated by in vivo administration for its ability to produce hypothermia (change in temperature); method in brief: as §1

## CCCCCc1cc(O)c2c(c1)OC(C)(C)[C@@H]1CC=C(C)C[C@@H]21 [DELTA-8-TETRAHYDROCANNABINOL]
Mus musculus [1]
  ED50: 1.5 mg/kg
Mus musculus [2]
  Inhibition: 100%
Mus musculus [3]
  Inhibition: 79%
Mus musculus [4]
  ED50: 5.2 mg/kg
  Immobility: 58%
Mus musculus [5]
  ED50: 1.9 mg/kg

## CC1=CC[C@@H]2[C@@H](C1)c1c(O)cc(CCCCCN=[N+]=[N-])cc1OC2(C)C
Mus musculus [6]
  Inhibition: 73%
Mus musculus [1]
  ED50: 0.1 mg/kg
Mus musculus [2]
  Inhibition: 100%
Mus musculus [7]
  ED50: 0.8 mg/kg
Mus musculus [4]
  ED50: 0.8 mg/kg
  Immobility: 57%
Mus musculus [5]
  ED50: 0.2 mg/kg
